The values that follow come from publication PMC4227885 (Science translational medicine, 2013).

Like-named read-outs stand apart in the source and are kept apart here.

For data set [1], the target named is human cytochrome bc1 (derived from HEK-293 cells) (Homo sapiens, UniProt P00156). Nature of the data set: Inhibition of human cytochrome bc1 activity. The class given is biochemical.
Another data set relates to P. berghei ookinete. Nature of the data set: In vitro ookinete assay. The class given is cell-based. Particulars: read-out: IC50 ookinete production.
Data set [2] has as its system P. yoelii in CD1 Swiss mice. Particulars: for ED90: P. yoelii, 4-day test, oral, PEG400 vehicle.
Data set [3] has as its system P. falciparum strains (D6, 3D7, Dd2, W2, recent isolates from SE Asia, TM90-C2B). The class given is cell-based, Plasmodium falciparum. The note with it: atovaquone-resistant clinical isolate TM90-C2B.
The test system of data set [4] is transgenic P. falciparum clone D10yDHOD. The data set can be described thus: Susceptibility of transgenic clone expressing yeast DHOD. The class given is cell-based, Plasmodium falciparum.
The test system of data set [5] is P. falciparum clinical isolates. The data set can be described thus: Ex vivo susceptibility of clinical field isolates, modified WHO microtest. The class given is cell-based, Plasmodium falciparum. Particulars: read-out: median EC50, Papua, Indonesia. Put shortly: (§1)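 Isolates were taken from patients attending malaria clinics in southern Papua, Indonesia, and tested ex vivo by a modified WHO microtest. Median IC50 was reported separately for each species. Comparisons used the Wilcoxon rank sum test.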

Data set [6] has as its system P. vivax clinical isolates. The data set is described as above. It counts as cell-based, Plasmodium vivax. The note with it: read-out: median EC50, Papua, Indonesia. Put shortly: as §1
The next data set relates to J774 mouse macrophages. It counts as cell-based.
For data set [7], the system named is human foreskin fibroblasts (HFF). The class given is cell-based.
The subject of data set [8] is murine bone marrow derived hematopoietic progenitors (CFU-GM, BFUE, CFU-GEMM). It counts as cell-based.
The target of data set [9] is P. falciparum cytochrome bc1 (Plasmodium falciparum, UniProt Q02768). It counts as biochemical. Particulars: read-out: IC50, nM P. falciparum cytochrome bc1; P. falciparum mitochondria.
Data set [10] relates to P. falciparum. The data set can be described thus: In vitro parasite reduction ratio. The class given is cell-based.
Data set [11] concerns P. falciparum strains (D6, Dd2, TM90-C2B, V1/S). Nature of the data set: In vitro isobolar testing with proguanil, fixed combination ratios. It counts as cell-based. Particulars: isobolar testing against 4 strains.
For data set [12], the system named is P. berghei infected ICR mice. The data set can be described thus: Thompson test, blood stage efficacy. It counts as in vivo.
In data set [13] the test system is P. falciparum. The data set can be described thus: Immuno-deficient. The class given is in vivo. Put shortly: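 NOD-scid IL2Rγnull-type immunodeficient mice were engrafted with human erythrocytes and infected with P. falciparum. The test compound was given orally daily for 4 consecutive days as a non-optimized suspension, not in PEG400 (3 vehicle mice, 11 treated). Parasitemia was measured by FACS, with Giemsa smears at 48 h. Blood levels were followed over 23 h after the first dose. ED90 was taken at day 7 versus vehicle. AUCED90 was estimated graphically from AUC0→23h versus log10 day-7 parasitemia for each mouse.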

Data set [14] concerns exoerythrocytic stages of P. berghei. Nature of the data set: In vitro liver stage assay, luciferase sporozoites on HEPG2 hepatoma cells. The class given is cell-based. Particulars: read-out: EC50, luciferase expression, 44 h post infection. Put shortly:
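Luciferase-expressing P. berghei sporozoites were added to HepG2 hepatoma monolayers and allowed to infect for 1 h. A dilution series of the test compound was then added and plates were incubated at 37 °C. Luciferase was read 44 h post infection. EC50 came from a nonlinear logistic dose-response fit.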

In data set [15] the test system is P. cynomolgi liver schizonts. The data set can be described thus: In vitro liver stage assay in primary rhesus hepatocytes. The class given is cell-based. Particulars: read-out: IC50 liver schizonts, 6-day incubation.
Data set [16] relates to P. berghei (luciferase) sporozoite infections of BALB/c mice. Nature of the data set: In vivo liver stage, sporozoite infection with bioluminescence imaging. The note with it: per os one hour post infection. Put shortly:
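BALB/c mice (5 per group) were infected with luciferase-expressing P. berghei sporozoites. One hour later they received a single dose of test compound by gavage; untreated mice served as controls. For bioluminescence imaging at 44 h and on days 6 and 13, mice were injected with D-luciferin and anesthetized, tracking liver and blood stages.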

Data set [17] deals with P. falciparum (NF54) gametocytes (Stage I-II). The data set can be described thus: Inhibition of early stage gametocyte development. The note with it: three days exposure of Stage I-II gametocytes. It counts as cell-based.
The subject of data set [18] is late stage IV - V P. falciparum gametocytes. The data set can be described thus: Late stage gametocyte viability, high content imaging. The class given is cell-based. The note with it: read-out: IC50 stage IV-V gametocyte viability.
Data set [19] deals with P. berghei oocyst formation in Anopheles stephensi mosquitoes. Nature of the data set: Oocyst formation after membrane feeding of drug-spiked infected blood. The class given is in vivo. Put shortly: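 Mouse blood infected with GFP-expressing P. berghei was mixed with the test compound and placed at once in membrane feeders at 39 °C. It was offered to about 75 overnight-starved mosquitoes. After 7 days, fluorescent oocysts on dissected midguts were counted by semi-automated image capture and analysis. DMSO was the negative control.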

The subject of data set [20] is P. falciparum strain 3D7 oocyst formation. Nature of the data set: Standard membrane feeding assay. The class given is in vivo.
Data set [21] relates to P. berghei oocysts in Anopheles stephensi. Nature of the data set: In vivo transmission blocking, mosquitoes fed on treated infected mice. Particulars: for inhibition at 10 mg/kg: read-out: inhibition of oocyst production. Put shortly: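 Mice at about 3% P. berghei parasitemia received a single oral dose of test compound (0.1–10 mg/kg) or vehicle. Female Anopheles stephensi fed on the mice 1 h after treatment. Midguts were dissected on day 10 post infection and examined for oocysts. Dihydroartemisinin and primaquine (10 mg/kg) were positive controls.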

The nature of data set [22]: Pharmacokinetics in mice, intravenous and oral. The class given is in vivo, mouse. The note with it: 0.3 mg/kg oral in PEG400. Put shortly: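 Non-fasted male Swiss outbred mice were used. The IV dose was 0.1 mg/kg, formulated in mouse plasma and given via the tail vein. The oral dose was 0.3 mg/kg by gavage, as a solution in undiluted PEG400.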
The nature of data set [23]: Aqueous solubility, kinetic and thermodynamic methods. The class given is physicochemical. Put shortly: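 Kinetic method: DMSO stock diluted into various media. Thermodynamic method: equilibrium solubility with physiologically relevant media and incubation time.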
Data set [24] can be described thus: Metabolic stability in liver microsomes. The note with it: in vitro incubation with liver microsomes, multiple species. It counts as in vitro ADME.
For data set [25], the system named is major cytochrome P450 enzymes. The data set can be described thus: Cytochrome P450 inhibition. It counts as in vitro ADME. Particulars: at concentrations needed for efficacy.
For data set [26], the target named is hERG (human-Ether-a-go-go-Related Gene) channel (Homo sapiens, UniProt Q12809). It counts as cell-based.
In data set [27] the test system is 5-strain Ames bacterial assay. The class given is cell-based.
Data set [28] relates to 100 neurotransmitter receptors, peptide receptors, ion channels, reuptake sites, and enzymes.
The next data set deals with two rat cell lines. Particulars: read-out: IC50 level, ATP levels; either of two rat cell lines, galactose medium.
Data set [29] has as its system P. falciparum strain 3D7 oocyst formation. The note with it: comparable SMFA; cited from earlier work.

Chain of hERG (human-Ether-a-go-go-Related Gene) channel (Q12809 whole entry): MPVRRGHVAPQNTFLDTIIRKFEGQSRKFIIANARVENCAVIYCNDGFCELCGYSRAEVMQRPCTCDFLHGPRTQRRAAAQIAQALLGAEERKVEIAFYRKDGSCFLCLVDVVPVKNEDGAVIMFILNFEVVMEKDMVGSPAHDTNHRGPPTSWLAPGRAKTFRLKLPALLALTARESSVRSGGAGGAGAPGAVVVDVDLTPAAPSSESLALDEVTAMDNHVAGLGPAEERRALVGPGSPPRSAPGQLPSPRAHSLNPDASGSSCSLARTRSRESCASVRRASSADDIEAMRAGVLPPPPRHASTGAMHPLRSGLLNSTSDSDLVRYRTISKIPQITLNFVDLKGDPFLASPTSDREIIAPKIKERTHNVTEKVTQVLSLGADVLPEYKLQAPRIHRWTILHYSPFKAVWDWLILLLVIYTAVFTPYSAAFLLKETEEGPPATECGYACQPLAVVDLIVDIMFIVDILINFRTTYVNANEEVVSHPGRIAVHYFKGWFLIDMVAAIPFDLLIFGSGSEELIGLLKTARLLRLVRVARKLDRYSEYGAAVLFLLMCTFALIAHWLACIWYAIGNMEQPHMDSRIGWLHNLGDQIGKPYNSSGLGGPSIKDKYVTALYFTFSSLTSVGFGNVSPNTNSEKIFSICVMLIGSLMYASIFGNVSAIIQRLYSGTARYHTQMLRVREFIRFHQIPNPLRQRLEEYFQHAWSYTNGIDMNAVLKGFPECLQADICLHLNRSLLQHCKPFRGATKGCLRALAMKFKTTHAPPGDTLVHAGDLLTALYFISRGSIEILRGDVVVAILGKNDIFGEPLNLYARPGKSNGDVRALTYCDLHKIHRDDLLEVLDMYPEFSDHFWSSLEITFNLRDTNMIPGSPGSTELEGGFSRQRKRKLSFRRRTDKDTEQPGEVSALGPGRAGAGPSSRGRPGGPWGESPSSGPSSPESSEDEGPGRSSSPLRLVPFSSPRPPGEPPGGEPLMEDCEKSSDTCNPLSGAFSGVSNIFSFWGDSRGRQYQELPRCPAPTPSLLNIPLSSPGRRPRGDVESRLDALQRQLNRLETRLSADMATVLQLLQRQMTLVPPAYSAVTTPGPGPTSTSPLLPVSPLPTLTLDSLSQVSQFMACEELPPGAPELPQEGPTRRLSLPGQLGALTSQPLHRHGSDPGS
Chain of P. falciparum cytochrome bc1 (Q02768 whole entry): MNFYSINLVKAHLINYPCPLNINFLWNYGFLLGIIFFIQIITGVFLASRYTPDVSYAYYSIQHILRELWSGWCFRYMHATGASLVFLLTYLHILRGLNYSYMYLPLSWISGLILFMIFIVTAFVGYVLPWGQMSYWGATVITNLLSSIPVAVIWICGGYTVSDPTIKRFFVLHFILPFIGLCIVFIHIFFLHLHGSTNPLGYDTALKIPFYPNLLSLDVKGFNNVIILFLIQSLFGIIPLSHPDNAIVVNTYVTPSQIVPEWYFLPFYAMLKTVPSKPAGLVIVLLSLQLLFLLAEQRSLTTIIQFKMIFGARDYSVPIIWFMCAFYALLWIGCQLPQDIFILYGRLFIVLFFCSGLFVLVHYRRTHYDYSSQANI

One may read the IC50 as the point on the concentration scale where inhibition reaches its midpoint. Consider `O=C1C(O)=C([C@H]2CC[C@H](c3ccc(Cl)cc3)CC2)C(=O)c2ccccc21` [Atovaquone, reference compound], for which the IC50 in [1] stood at 460 nM; in the data set with P. berghei ookinete (Plasmodium berghei, 24 h) it was 0.067 µM. This compound gave an ED90 in data set [2] of 0.04 mg/kg/day.

Regarding `Cc1[nH]c2ccccc2c(=O)c1-c1ccc(Oc2ccc(OC(F)(F)F)cc2)cc1` [ELQ-271], the IC50 in [1] (read-out: IC50 human cytochrome bc1, enzyme derived from HEK cells) was 1990 nM.

What is called EC50 is the concentration giving half of the maximal effect. Take `COc1cc2[nH]c(C)c(-c3ccc(Oc4ccc(OC(F)(F)F)cc4)cc3)c(=O)c2cc1Cl` [ELQ-300]: the “cross-resistance with atovaquone in TM90-C2B” value in [3] was determined as 1.3 fold. The “sensitivity of D10yDHOD transfectants” value in data set [4] is “insensitive”. Further, the results for the EC50 in [5], in data set [6] and in [14] were 0.0149 µM, 0.0179 µM and 0.00102 µM, respectively. In addition, the IC50 in the data set with J774 mouse macrophages is above 10 µM; in [7], above 10 µM; in data set [8], above 10 µM; in data set [1] (read-out: IC50, nM human cytochrome bc1, derived from HEK-293 cells), above 10000 nM; in data set [9] it was 0.58 nM; in data set [15] it was around 0.1 µM. Besides, the IC50 in data set [18] (72 hr) was 0.0719 µM; with P. berghei ookinete (first 24 h of development, GFP endpoint) it was 0.056 µM; in data set [26] it was above 11 µM; in the data set on two rat cell lines, above 100 µM. Moreover, the “time required to kill >99.9% of parasites” value in the data set with P. falciparum [10] (10x EC50 concentration) is “≈ 100 h”. Moreover, in the data set with P. falciparum [10] (exposure up to 120 hr), the speed of action result is on record as “slow-acting”. In addition, in data set [11], the interaction with proguanil result is “strong pharmacological synergism”. Also, the “curative blood stage dose” value in data set [12] (Thompson or Peter's tests) was 1 mg/kg. The “fifty percent effective dose (ED50)” value in data set [12] (Thompson test, P. berghei, ICR mice) came out at 0.016 mg/kg/day. Also, the “dose that reduced parasitemia by 90% at day 7 (ED90)” value in the data set with P. falciparum [13] (SCID mice, oral daily for four days, suspension formulation) was 5.9 mg/kg/day. Also, in the data set on P. falciparum [13] (SCID mouse model, blood), the “estimated exposure at the ED90 dose (AUCED90)” value was 1.1 μg·h/mL/day. For the same compound, the “single dose that completely blocked infection” value in data set [16] is at least 0.03 mg/kg. The “lowest exposure preventing gametocyte development to Stage IV” value in data set [17] is at most 0.1 µM. The “reduction of oocyst burden in mosquito midguts” value in data set [19] (10 nM) is listed as 19.2%. For the same compound, the “reduction of the total oocyst count relative to controls” value in data set [19] (blood containing 100 nM) is reported as 99.4%. In addition, in data set [19] (blood containing 1 μM drug), the oocyst formation result is “no oocysts formed”. Moreover, in data set [20] (one of two independent studies), the “concentration that completely blocked oocyst formation” value is given as at least 10 nM. In data set [20] (the other study, 10 nM), the “reduction in oocyst formation” value was 95.9%. Moreover, in data set [21] (single oral dose, feeding one hour after treatment), the “dose that completely prevented transmission (oocyst development)” value is listed as at least 0.1 mg/kg. Moreover, the Tmax result in data set [22] was “approximately 7.5 h”. Further, in data set [22], the oral bioavailability entry is on record as “approximately 100%”. The aqueous solubility entry in [23] is on record as “low aqueous solubility”. In addition, the “stability to metabolic degradation by cytochrome P450 enzymes” value in data set [24] was “highly stable”. Besides, the “inhibition of the major cytochrome P450 enzymes” value in [25] is given as “did not inhibit”. Besides, the mutagenic potential entry in data set [27] is recorded as “lacks mutagenic potential”. The “inhibition in screen of 100 targets” value in data set [28] is on record as “did not observe any significant inhibition”. Further, the “non-recrudescence dose relative to atovaquone” value in [2] (P. yoelii murine model) turned out to be 30 times lower. Also, the ED90 in data set [2] is listed as 0.15 mg/kg/day. The compound further returned an AUCED90 in [2] (mouse, in vivo) of 1.4 μg·h/mL/day. In addition, in [2] (mouse, in vivo, po), the “drug exposure (AUC0-24 h) in peripheral blood at the ED90” value worked out at 1400 ng·h/mL.

In the case of `C[C@H]1Cc2c([nH]c3cc(Cl)c(F)cc23)[C@@]2(N1)C(=O)Nc1ccc(Cl)cc12` [NITD609], the “concentration required to completely inhibit oocyst formation” value in data set [29] is given as 500 nM.

The inhibition is how much of the control response was suppressed. Consider `C[C@H]1[C@@H](O)O[C@@H]2O[C@@]3(C)CC[C@H]4[C@H](C)CC[C@@H]1[C@@]24OO3` [dihydroartemisinin], for which the inhibition at 10 mg/kg in [21] is 63.7%.

As for `COc1cc(NC(C)CCCN)c2ncccc2c1` (stereo not shown) [primaquine], in data set [21], the inhibition at 10 mg/kg worked out at 95.4%.

On to `COc1ccc(C[C@H](N)C(=O)N[C@H]2[C@@H](O)[C@H](n3cnc4c(N(C)C)ncnc43)O[C@@H]2CO)cc1` [puromycin, reference compound], for which the IC50 in [18] (Plasmodium falciparum, 72 h) is 0.0753 µM.
